{"data": "Published values of several laboratories", "target": "Serine/threonine-protein kinase N2 (PKN2, Homo sapiens, UniProt Q16513)", "note": "Protocols differ between the studies behind these lines."}
{"Structure (SMILES)": "Cc1cnc(Nc2ccc(C(=O)N3CCC(N4CCCC4)CC3)cc2)nc1-c1cc2ccccc2s1", "test": "binding, competition with immobilised ligand", "conditions": "1 µM", "remaining binding [%]": 21}
{"Structure (SMILES)": "C[C@@H]1CN(c2cc(-c3nn(C)c4ccc(OC5(C)CC5)cc34)ncn2)C[C@H](C)O1", "test": "cell-free assay, competition with immobilised ligand", "conditions": "1 µM", "remaining binding [%]": 100}
{"Structure (SMILES)": "F[C@@H]1CCN(c2nccc(-c3cnn4ncccc34)n2)C1", "test": "binding", "conditions": "1 µM", "remaining binding [%]": 100}
{"Structure (SMILES)": "O=C1NC(c2ccccn2)Sc2ccccc21 (stereo not shown)", "test": "cell-free assay, competition with immobilised ligand", "conditions": "1 µM", "remaining binding [%]": 100}
{"Structure (SMILES)": "CNC(=O)[C@@H]1CC[C@@H](n2c(-c3ccc4cnccc4c3)nc3ccc(C(=O)NCc4cccc(C(N)=O)c4)cc32)C1", "test": "binding, competition with immobilised ligand", "conditions": "1 µM", "remaining binding [%]": 94}
{"Structure (SMILES)": "C[C@H](c1ccc(F)cc1)N(Cc1cccc(C(=O)O)c1)C(=O)c1cnc2ccccc2c1", "test": "cell-free assay, competition with immobilised ligand", "conditions": "1 µM", "remaining binding [%]": 86}
{"Structure (SMILES)": "COc1cnc(Nc2cccc(S(N)(=O)=O)c2)nc1N1CCN(c2ccccc2)C(=O)C1", "test": "binding, competition with immobilised ligand", "conditions": "1 µM", "remaining binding [%]": 100}
{"Structure (SMILES)": "CCN1CCN(Cc2ccc(C(=O)Nc3ccc(C)c(Oc4ccc5c(c4)CC(=O)N5)c3)cc2C(F)(F)F)CC1", "test": "binding, competition with immobilised ligand", "conditions": "1 µM", "remaining binding [%]": 100}
{"Structure (SMILES)": "C[C@@H]1CCN(c2nccc(-c3cnn4ncccc34)n2)C1", "test": "binding", "conditions": "1 µM", "remaining binding [%]": 71}
{"Structure (SMILES)": "O=C(NCc1ncc(C(F)(F)F)cc1Cl)c1ccc2c(c1)C1(CCS(=O)(=O)CC1)[C@@H](C1CC1)N2S(=O)(=O)c1ccc(F)cc1", "test": "cell-free assay, competition with immobilised ligand", "conditions": "1 µM", "remaining binding [%]": 68}
{"Structure (SMILES)": "N[C@@H]1CCN(c2nccc(-c3cnn4ncccc34)n2)C1", "test": "binding", "conditions": "1 µM", "remaining binding [%]": 100}
{"Structure (SMILES)": "C=CC(=O)N1CCC(C(=O)NCC(=O)N2CCN(c3nc(-c4cnc(N)nc4C(F)F)nc(N4CCOCC4)n3)CC2)CC1", "test": "binding, competition with immobilised ligand", "conditions": "1 µM", "remaining binding [%]": 84}
{"Structure (SMILES)": "O=C(c1ccc(Nc2ncc(Cl)c(-c3cc4ccccc4s3)n2)cc1)N1CCC(N2CCCC2)CC1", "test": "binding, competition with immobilised ligand", "conditions": "1 µM", "remaining binding [%]": 11}
{"Structure (SMILES)": "Cc1cnn2ncc(-c3ccnc(N(C)C)n3)c2c1", "test": "binding", "conditions": "1 µM", "remaining binding [%]": 94}
{"Structure (SMILES)": "COc1ncc2cc3ccccc3nc2c1C#N", "test": "cell-free assay, competition with immobilised ligand", "conditions": "5 µM", "remaining binding [%]": 80}
{"Structure (SMILES)": "Nc1ncc2c(n1)-c1c([nH]c3ccc(C#CC4CC4)cc13)CCCC2", "test": "binding, competition with immobilised ligand", "conditions": "1 µM", "remaining binding [%]": 72}
{"Structure (SMILES)": "O=C(NCC1CCOCC1)c1n[nH]cc1NC(=O)c1c(F)cccc1F", "test": "binding, competition with immobilised ligand", "conditions": "1 µM", "remaining binding [%]": 89}
{"Structure (SMILES)": "CN(C)c1nccc(-c2cnn3ncccc23)n1", "test": "binding", "conditions": "1 µM", "remaining binding [%]": 100}
{"Structure (SMILES)": "C[C@@H]1CN(c2cc(-c3n[nH]c4ccc(OC5(C)CC5)cc34)ncn2)C[C@H](C)O1", "test": "cell-free assay, competition with immobilised ligand", "conditions": "0.1 µM", "remaining binding [%]": 89}
{"Structure (SMILES)": "O=C(c1ccc(Nc2nccc(-c3cc4ccccc4s3)n2)cc1)N1CCC(N2CCCC2)CC1", "test": "binding, competition with immobilised ligand", "conditions": "1 µM", "remaining binding [%]": 45}
{"Structure (SMILES)": "Cc1nc(C2CCN(C(=O)c3ccc(OC(F)(F)F)cc3N)CC2)c2ncc(N3CCN(C)CC3)cc2n1", "test": "cell-free assay, competition with immobilised ligand", "conditions": "1 µM", "remaining binding [%]": 100}
{"Structure (SMILES)": "COc1ccnn2ncc(-c3ccnc(N(C)C)n3)c12", "test": "binding", "conditions": "1 µM", "remaining binding [%]": 87}
